{"data": "Results gathered from unrelated publications", "target": "Serine/threonine-protein kinase LATS1 (LATS1, Homo sapiens, UniProt O95835)", "Residues used in one study (O95835 1-1130)": "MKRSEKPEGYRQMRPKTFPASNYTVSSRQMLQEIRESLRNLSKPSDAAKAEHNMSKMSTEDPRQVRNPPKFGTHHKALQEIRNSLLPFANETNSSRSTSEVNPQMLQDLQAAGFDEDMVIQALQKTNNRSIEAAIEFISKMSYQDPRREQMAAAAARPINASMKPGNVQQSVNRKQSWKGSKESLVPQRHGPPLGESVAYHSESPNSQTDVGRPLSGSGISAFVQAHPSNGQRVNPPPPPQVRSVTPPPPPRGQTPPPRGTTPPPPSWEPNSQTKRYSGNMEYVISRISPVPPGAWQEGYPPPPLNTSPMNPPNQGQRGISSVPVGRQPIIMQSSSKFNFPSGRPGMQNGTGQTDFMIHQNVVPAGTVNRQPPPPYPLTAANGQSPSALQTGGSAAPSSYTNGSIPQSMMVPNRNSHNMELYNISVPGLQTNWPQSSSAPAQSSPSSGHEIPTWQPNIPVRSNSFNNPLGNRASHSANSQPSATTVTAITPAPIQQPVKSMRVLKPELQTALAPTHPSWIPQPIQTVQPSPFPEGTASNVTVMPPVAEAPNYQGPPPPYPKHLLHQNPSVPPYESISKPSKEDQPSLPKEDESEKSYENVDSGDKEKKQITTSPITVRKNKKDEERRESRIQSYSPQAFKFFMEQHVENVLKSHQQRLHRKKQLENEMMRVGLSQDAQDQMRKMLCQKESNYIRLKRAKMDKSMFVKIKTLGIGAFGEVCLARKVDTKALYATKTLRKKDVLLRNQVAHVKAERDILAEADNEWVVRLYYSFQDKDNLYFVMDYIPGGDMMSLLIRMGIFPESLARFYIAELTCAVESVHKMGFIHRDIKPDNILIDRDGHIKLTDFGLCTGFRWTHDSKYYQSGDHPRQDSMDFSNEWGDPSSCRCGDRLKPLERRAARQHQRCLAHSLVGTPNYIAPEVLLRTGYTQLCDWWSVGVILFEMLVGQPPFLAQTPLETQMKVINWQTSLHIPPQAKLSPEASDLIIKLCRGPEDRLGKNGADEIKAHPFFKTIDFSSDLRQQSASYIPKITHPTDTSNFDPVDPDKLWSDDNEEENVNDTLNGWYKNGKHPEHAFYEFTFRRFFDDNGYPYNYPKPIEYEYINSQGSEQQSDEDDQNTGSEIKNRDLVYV"}
{"SMILES": "CC(C)(O)[C@H]1CC[C@H](Nc2ccc3ncc(-c4cccc(C(F)(F)F)c4)n3n2)CC1", "test": "enzyme activity, inhibitor", "conditions": "1 µM", "measurement": "remaining activity", "value": "96.1%"}
{"SMILES": "COc1cc(-c2cc(-c3ccc(N4CCNCC4)cc3)cnc2C)cc(OC)c1OC", "test": "enzyme activity, inhibitor", "conditions": "1 µM", "measurement": "inhibition", "value": "7%"}
{"SMILES": "COc1cccc2c(NCc3ccccc3)nc(-n3c(N)nc4ccccc43)nc12", "test": "target engagement in cells, inhibitor, chemoproteomics", "conditions": "20 mM", "measurement": "inhibition", "value": "-30.5%"}
{"SMILES": "Nc1ncnc2occ(-c3ccc(NC(=O)Nc4cc(C(F)(F)F)ccc4F)cc3)c12", "test": "cell-free assay, inhibitor", "conditions": "20 µM", "measurement": "remaining signal", "value": "33%"}
{"SMILES": "CC(=O)N1CCC(c2ccc(C(=O)NC(=N)N)cc2C(F)(F)F)CC1", "test": "cell-free assay, competition with immobilised ligand", "conditions": "1 µM", "measurement": "remaining binding", "value": "72%"}
{"SMILES": "Cc1ccc(C(=O)Nc2ccc(CN3CCN(C)CC3)c(C(F)(F)F)c2)cc1C#Cc1cnc2cccnn12", "test": "enzyme activity, inhibitor", "conditions": "23.5 nM", "measurement": "remaining activity", "value": "93%"}
{"SMILES": "CC1CCCN1c1nccc(-c2cnn3ncccc23)n1 (stereo not shown)", "test": "binding", "conditions": "1 µM", "measurement": "remaining binding", "value": "100%"}
{"SMILES": "CN1CCN(c2cnc3c(C4CCN(C(=O)c5ccc(OC(F)(F)F)cc5N)CC4)ncnc3c2)CC1", "test": "cell-free assay, competition with immobilised ligand", "conditions": "1 µM", "measurement": "remaining binding", "value": "81%"}
{"SMILES": "O=C(Nc1cnn(-c2csc(C(=O)NC3COC3)c2)c1)Nc1ccccc1Cl", "test": "enzyme activity, inhibitor", "conditions": "5 µM", "measurement": "remaining activity", "value": "106%"}
{"SMILES": "Cn1cnc(Br)c1C1=CN(c2ncnc3[nH]cnc23)CCS1", "test": "enzyme activity, inhibitor, radiometric", "conditions": "50 nM", "measurement": "inhibition", "value": "51.5%"}
{"SMILES": "O=C(NC[C@@H]1[C@H]2CN(C(=O)OCc3cc(C(F)(F)F)cc(C(F)(F)F)c3)C[C@@H]12)c1ccc2[nH]nnc2c1", "test": "cell-free assay, competition with immobilised ligand", "conditions": "1 µM", "measurement": "remaining binding", "value": "96%"}
{"SMILES": "Cc1sc(C(=O)NC2COC2)cc1-n1cc(NC(=O)Nc2c(F)cccc2Cl)cn1", "test": "enzyme activity, inhibitor", "conditions": "10 µM", "measurement": "remaining activity", "value": "97.2%"}
{"SMILES": "CCCCNc1ncc2c(-c3ccc(F)cc3)nn(C[C@H]3CC[C@H](N)CC3)c2n1", "test": "target engagement in cells, inhibitor, chemoproteomics", "conditions": "20 mM", "measurement": "inhibition", "value": "7.3%"}
